# What was measured:
# [1] = biological target: T1, Polyunsaturated fatty acid lipoxygenase ALOX15 (Oryctolagus cuniculus, UniProt P12530); assay: Inhibitory concentration against isolated rabbit reticulocyte 15-lipoxygenase measured in the presence of linoleic acid
# T1 sequence (P12530 whole entry): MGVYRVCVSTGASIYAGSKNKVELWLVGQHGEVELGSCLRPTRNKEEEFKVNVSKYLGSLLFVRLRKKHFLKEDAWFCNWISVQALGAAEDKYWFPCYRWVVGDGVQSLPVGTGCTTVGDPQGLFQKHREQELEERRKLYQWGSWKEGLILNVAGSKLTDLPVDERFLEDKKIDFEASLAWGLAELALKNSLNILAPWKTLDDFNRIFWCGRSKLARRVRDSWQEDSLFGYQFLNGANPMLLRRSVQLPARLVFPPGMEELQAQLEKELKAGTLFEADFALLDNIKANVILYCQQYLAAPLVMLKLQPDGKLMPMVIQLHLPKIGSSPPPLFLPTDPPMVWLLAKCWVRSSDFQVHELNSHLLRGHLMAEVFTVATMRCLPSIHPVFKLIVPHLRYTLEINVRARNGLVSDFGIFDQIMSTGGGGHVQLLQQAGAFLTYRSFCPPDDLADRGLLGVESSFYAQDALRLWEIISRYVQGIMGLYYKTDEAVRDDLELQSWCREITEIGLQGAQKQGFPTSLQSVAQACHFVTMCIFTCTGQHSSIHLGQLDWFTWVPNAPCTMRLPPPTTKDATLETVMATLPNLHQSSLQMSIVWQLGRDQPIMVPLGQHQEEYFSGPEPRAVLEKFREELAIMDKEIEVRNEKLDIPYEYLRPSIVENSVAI
# Method in brief: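 15-LO was purified from reticulocytes of phenylhydrazine-treated rabbits. Linoleic acid was the substrate. In a colorimetric assay, the 13-HPODE product oxidizes Fe²⁺ under mildly acidic conditions, and IC50 is derived from this. Many values were also checked spectrophotometrically by the rate of diene formation (A₂₃₄).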
# [2] = biological target: T1, Polyunsaturated fatty acid lipoxygenase ALOX15; assay: Inhibitory concentration against rabbit reticulocyte 15-lipoxygenase with substrate arachidonic acid
# Method in brief: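 Purified rabbit reticulocyte 15-LO, isolated from phenylhydrazine-treated rabbits, with arachidonic acid as the substrate. IC50 comes from a colorimetric read-out in which the 15-HPETE product oxidizes Fe²⁺ under mildly acidic conditions. Many values were also verified by the spectrophotometric diene-formation rate (A₂₃₄).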
# [3] = biological target: T2, Polyunsaturated fatty acid 5-lipoxygenase (Homo sapiens, UniProt P09917); assay: Inhibitory concentration against human 5-lipoxygenase
# T2 sequence (P09917 whole entry): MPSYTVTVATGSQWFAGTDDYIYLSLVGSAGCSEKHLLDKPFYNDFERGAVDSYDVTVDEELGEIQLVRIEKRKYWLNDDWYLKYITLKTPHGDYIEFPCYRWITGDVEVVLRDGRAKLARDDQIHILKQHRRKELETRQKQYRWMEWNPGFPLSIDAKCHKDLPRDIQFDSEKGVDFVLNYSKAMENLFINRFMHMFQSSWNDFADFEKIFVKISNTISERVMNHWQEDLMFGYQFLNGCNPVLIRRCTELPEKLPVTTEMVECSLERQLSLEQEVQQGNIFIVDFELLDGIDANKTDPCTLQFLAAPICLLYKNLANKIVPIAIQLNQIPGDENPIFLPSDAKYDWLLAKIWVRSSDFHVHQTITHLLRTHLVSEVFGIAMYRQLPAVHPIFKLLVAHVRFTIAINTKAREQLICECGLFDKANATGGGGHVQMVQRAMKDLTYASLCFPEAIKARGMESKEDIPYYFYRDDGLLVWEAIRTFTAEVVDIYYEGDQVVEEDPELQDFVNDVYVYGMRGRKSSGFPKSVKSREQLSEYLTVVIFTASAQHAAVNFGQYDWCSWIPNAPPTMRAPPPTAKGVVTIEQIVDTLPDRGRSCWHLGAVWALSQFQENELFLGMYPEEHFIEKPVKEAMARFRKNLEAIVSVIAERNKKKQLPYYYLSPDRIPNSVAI
# Method in brief: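 Recombinant human 5-LO enzyme. Inhibition was followed by oxidation of arachidonic acid as the substrate. IC50 values were determined.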
# [4] = biological target: T3, Polyunsaturated fatty acid lipoxygenase ALOX12 (Homo sapiens, UniProt P18054); assay: Inhibitory concentration against human platelet-derived 12-lipoxygenase
# T3 sequence (P18054 whole entry): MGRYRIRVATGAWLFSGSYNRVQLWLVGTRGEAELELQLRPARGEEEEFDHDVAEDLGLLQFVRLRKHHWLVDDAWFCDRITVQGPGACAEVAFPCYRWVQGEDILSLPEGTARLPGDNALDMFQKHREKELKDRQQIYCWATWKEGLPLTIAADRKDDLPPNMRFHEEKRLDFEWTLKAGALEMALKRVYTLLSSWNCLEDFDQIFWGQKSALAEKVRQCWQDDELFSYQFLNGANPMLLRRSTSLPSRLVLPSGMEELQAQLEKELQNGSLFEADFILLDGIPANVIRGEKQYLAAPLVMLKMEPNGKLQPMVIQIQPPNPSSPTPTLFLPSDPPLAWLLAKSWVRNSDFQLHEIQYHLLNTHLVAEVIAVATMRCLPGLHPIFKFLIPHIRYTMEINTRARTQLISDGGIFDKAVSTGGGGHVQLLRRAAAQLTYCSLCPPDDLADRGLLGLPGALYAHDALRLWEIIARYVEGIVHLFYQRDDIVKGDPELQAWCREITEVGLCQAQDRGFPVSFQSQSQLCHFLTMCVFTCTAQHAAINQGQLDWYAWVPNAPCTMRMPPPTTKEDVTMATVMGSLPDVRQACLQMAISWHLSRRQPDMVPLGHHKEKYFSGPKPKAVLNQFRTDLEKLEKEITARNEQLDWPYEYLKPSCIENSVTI
Compound,IC50 [1],IC50 [2],IC50 [3],IC50 [4]
NNC(=O)c1ccc(S(=O)(=O)NCCc2c(-c3cc4ccccc4o3)[nH]c3ccccc23)cc1,89 nM,135 nM,3500 nM,> 10000 nM
CCCCCc1ccc(S(=O)(=O)NCCc2c(-c3ccc(Cl)cc3)[nH]c3ccccc23)cc1,32 nM,120 nM,> 3000 nM,> 10000 nM
CCCCCc1ccc(S(=O)(=O)NCCCc2c[nH]c3ccccc23)cc1,–,–,> 10000 nM,1070 nM
CCCCCc1ccc(S(=O)(=O)NCCc2c(-c3ccc(OC)cc3)[nH]c3ccccc23)cc1,37 nM,164 nM,8900 nM,> 10000 nM

# Now from value to compound:
IC50 [1],IC50 [2],IC50 [3],IC50 [4],Compound
10 nM,78 nM,> 10000 nM,> 10000 nM,Cc1ccc(S(=O)(=O)NCCc2c(-c3cc4ccccc4o3)[nH]c3ccccc23)cc1
–,–,> 3000 nM,> 3000 nM,CCCCCc1ccc(S(=O)(=O)NCCc2c(-c3cc4ccccc4o3)[nH]c3ccccc23)cc1
62 nM,140 nM,> 3000 nM,> 10000 nM,CCCCCc1ccc(S(=O)(=O)NCCc2c(-c3ccccc3)[nH]c3ccccc23)cc1
